Experimental data as given in ChEMBL document CHEMBL1143122, “Novel analogs of D-e-MAPP and B13. Part 1: synthesis and evaluation as potential anticancer agents” (Bioorg Med Chem, 2008).

What was measured:
KM12 = experiment: Antiproliferative activity against human KM12 cells after 48 hrs; format: functional; conditions: Homo sapiens, KM12, 48 h; for CC50: read-out: Log LC50 (the source's name) (converted); for TGI: read-out: Log TGI (converted)
In short: (§1)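 NCI 60-cell screen. Cells were grown in RPMI 1640 with 5% FBS and 2 mM L-glutamine, then plated at 5,000–40,000 cells/well according to doubling time and preincubated for 24 h at 37 °C in 5% CO2. Compounds were dissolved in DMSO at 400× the top final concentration and tested at five 10-fold dilutions from 10−4 to 10−8 M for 48 h. Growth was read spectrophotometrically; GI50 is 50% net protein reduction.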

RPMI-8226 = experiment: Antiproliferative activity against human RPMI8226 cells after 48 hrs; format: functional; conditions: RPMI-8226, 48 h; for CC50: read-out: Log LC50 (the source's name) (converted); for TGI: read-out: Log TGI (converted); in short: as §1
Hs-578T = experiment: Antiproliferative activity against human HS578T cells after 48 hrs; format: functional; conditions: for TGI: read-out: Log TGI (converted); in short: as §1
UACC-257 = experiment: Antiproliferative activity against human UACC257 cells after 48 hrs; format: functional; conditions: UACC-257, 48 h; for TGI: read-out: Log TGI (converted)
In short: (§2)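 NCI 60-cell-line screen. Lines grown in RPMI 1640 with 5% fetal bovine serum and 2 mM L-glutamine, plated at 5,000–40,000 cells/well according to doubling time, left 24 h at 37 °C in 5% CO2. Drug stocks in DMSO at 400-fold the top final concentration. Five 10-fold dilutions, 10−4 to 10−8 M, incubated 48 h. Growth read spectrophotometrically as net protein; GI50 taken as 50% reduction.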

T47D = experiment: Antiproliferative activity against human T47D cells after 48 hrs; format: functional; conditions: for CC50: read-out: Log LC50 (the source's name) (converted); for TGI: read-out: Log TGI (converted); in short: as §2
786-0 = experiment: Antiproliferative activity against human 786-0 cells after 48 hrs; format: functional; conditions: 786-0, 48 h; for CC50: read-out: Log LC50 (the source's name) (converted); for TGI: read-out: Log TGI (converted); in short: as §1
SK-MEL-28 = experiment: Antiproliferative activity against human SKMEL28 cells after 48 hrs; format: functional; conditions: SK-MEL-28, 48 h; for TGI: read-out: Log TGI (converted); in short: as §1
NCI-H522 = experiment: Antiproliferative activity against human NCI-H522 cells after 48 hrs; format: functional; conditions: NCI-H522, 48 h; for TGI: read-out: Log TGI (converted); in short: as §1
SK-MEL-5 = experiment: Antiproliferative activity against human SKMEL5 cells after 48 hrs; format: functional; conditions: SK-MEL-5, 48 h; for CC50: read-out: Log LC50 (the source's name) (converted); for TGI: read-out: Log TGI (converted); in short: as §1
SF-295 = experiment: Antiproliferative activity against human SF295 cells after 48 hrs; format: functional; conditions: SF-295, 48 h; for TGI: read-out: Log TGI (converted); in short: as §1
HOP-92 = experiment: Antiproliferative activity against human HOP92 cells after 48 hrs; format: functional; conditions: HOP-92, 48 h; for TGI: read-out: Log TGI (converted); in short: as §1
Malme-3M = experiment: Antiproliferative activity against human MALME3M cells after 48 hrs; format: functional; conditions: for TGI: read-out: Log TGI (converted); in short: as §1
CAKI-1 = experiment: Antiproliferative activity against human CAKI1 cells after 48 hrs; format: functional; conditions: CAKI-1, 48 h; for CC50: read-out: Log LC50 (the source's name) (converted); for TGI: read-out: Log TGI (converted); in short: as §1
DU-145 = experiment: Antiproliferative activity against human DU145 cells after 48 hrs; format: functional; conditions: DU-145, 48 h; for CC50: read-out: Log LC50 (the source's name) (converted); for TGI: read-out: Log TGI (converted); in short: as §1
NCI-H322M = experiment: Antiproliferative activity against human NCI-H322M cells after 48 hrs; format: functional; conditions: for CC50: read-out: Log LC50 (the source's name) (converted); for TGI: read-out: Log TGI (converted); in short: as §1
TK-10 = experiment: Antiproliferative activity against human TK10 cells after 48 hrs; format: functional; conditions: TK-10, 48 h; for CC50: read-out: Log LC50 (the source's name) (converted); for TGI: read-out: Log TGI (converted); in short: as §2
HT-29 = experiment: Antiproliferative activity against human HT29 cells after 48 hrs; format: functional; conditions: HT-29, 48 h; for TGI: read-out: Log TGI (converted); in short: as §1
SK-MEL-2 = experiment: Antiproliferative activity against human SKMEL2 cells after 48 hrs; format: functional; conditions: SK-MEL-2, 48 h; for TGI: read-out: Log TGI (converted); in short: as §1
MOLT-4 = experiment: Antiproliferative activity against human MOLT4 cells after 48 hrs; format: functional; conditions: MOLT-4, 48 h; for TGI: read-out: Log TGI (converted); in short: as §1
SW-620 = experiment: Antiproliferative activity against human SW620 cells after 48 hrs; format: functional; conditions: SW-620, 48 h; for TGI: read-out: Log TGI (converted); in short: as §2
A498 = experiment: Antiproliferative activity against human A498 cells after 48 hrs; format: functional; conditions: A498, 48 h; for CC50: read-out: Log LC50 (the source's name) (converted); for TGI: read-out: Log TGI (converted); in short: as §1
HOP-62 = experiment: Antiproliferative activity against human HOP62 cells after 48 hrs; format: functional; conditions: HOP-62, 48 h; for CC50: read-out: Log LC50 (the source's name) (converted); for TGI: read-out: Log TGI (converted); in short: as §1
[1] = Antiproliferative activity against human […] cells after 48 hrs; format: functional; conditions: for TGI: read-out: Log TGI (converted); in short: as §1
MDA-MB-231 = experiment: Antiproliferative activity against human MDA-MB-231 cells after 48 hrs; format: functional; conditions: MDA-MB-231, 48 h; for TGI: read-out: Log TGI (converted); in short: as §1
SNB-75 = experiment: Antiproliferative activity against human SNB75 cells after 48 hrs; format: functional; conditions: SNB-75, 48 h; for CC50: read-out: Log LC50 (the source's name) (converted); for TGI: read-out: Log TGI (converted); in short: as §1
BT-549 = experiment: Antiproliferative activity against human BT549 cells after 48 hrs; format: functional; conditions: BT-549, 48 h; for TGI: read-out: Log TGI (converted); in short: as §1
UACC-62 = experiment: Antiproliferative activity against human UACC62 cells after 48 hrs; format: functional; conditions: UACC-62, 48 h; for TGI: read-out: Log TGI (converted); in short: as §2
MCF7 = experiment: Drug level in human MCF7 cells at 10 uM per 10^6 cells after 0.5 hrs; format: ADME, cell-based; conditions: mcf7, 0.5 h
In short: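 MCF7 cells kept in RPMI 1640 with 10% fetal calf serum at 37 °C, 5% CO2, then treated with 10 μM analog. Intracellular analog measured over time by HPLC-MS in positive-ion MRM mode. Quantified against calibration curves made by spiking an artificial matrix with standards plus internal standard, using analyte/IS peak-area ratios and linear regression. Reported as pmol per 1×10^6 cells.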

K562 = experiment: Antiproliferative activity against human K562 cells after 48 hrs; format: functional; conditions: K562, 48 h; for TGI: read-out: Log TGI (converted); in short: as §1

## CCCCCCCCCCCCCCN[C@H](CO)[C@H](O)c1ccc([N+](=O)[O-])cc1.Cl
KM12
  GI50: 1.86 µM
  CC50: 6.17 µM
  TGI: 3.39 µM
RPMI-8226
  GI50: 2.19 µM
  CC50: > 100 µM
  TGI: 4.68 µM
Hs-578T
  GI50: 2.09 µM
  LC50: 100 µM
  TGI: 5.25 µM
UACC-257
  GI50: 4.27 µM
  TGI: 20.9 µM
UACC-257; read-out: Log LC50 (the source's name) (converted)
  CC50: 93.3 µM
T47D
  GI50: 3.8 µM
  CC50: 87.1 µM
  TGI: 14.1 µM
786-0
  GI50: 1.62 µM
  CC50: 5.75 µM
  TGI: 3.09 µM
SK-MEL-28
  GI50: 1.91 µM
  LC50: 6.03 µM
  TGI: 3.39 µM
NCI-H522
  GI50: 2 µM
  TGI: 3.98 µM
SK-MEL-5
  GI50: 2.45 µM
  CC50: > 100 µM
  TGI: 7.08 µM
SF-295
  GI50: 2.24 µM
  LC50: 9.77 µM
  TGI: 4.68 µM
HOP-92
  GI50: 1.26 µM
  LC50: 6.17 µM
  TGI: 2.75 µM
Malme-3M
  GI50: 2.45 µM
  LC50: 9.55 µM
  TGI: 4.9 µM
CAKI-1
  GI50: 7.59 µM
  CC50: 67.6 µM
  TGI: 24 µM
DU-145
  GI50: 1.55 µM
  CC50: 5.37 µM
  TGI: 2.88 µM
NCI-H322M
  GI50: 4.79 µM
  CC50: 42.7 µM
  TGI: 14.8 µM
TK-10
  GI50: 10.5 µM
  CC50: 66.1 µM
  TGI: 26.3 µM
HT-29
  GI50: 1.86 µM
  TGI: 3.47 µM
SK-MEL-2
  GI50: 3.31 µM
  LC50: > 100 µM
  TGI: 8.13 µM
MOLT-4
  GI50: 1.62 µM
  LC50: 7.59 µM
  TGI: 3.55 µM
SW-620
  GI50: 2 µM
  LC50 (concentration killing 50% of cells): 100 µM
  TGI: 4.68 µM
A498
  GI50: 6.76 µM
  CC50: 93.3 µM
  TGI: 26.9 µM
HOP-62
  GI50: 1.91 µM
  CC50: 6.31 µM
  TGI: 3.47 µM
[1]
  GI50: 2 µM
  LC50: 8.91 µM
  TGI: 4.27 µM
MDA-MB-231
  GI50: 2 µM
  LC50 (50% lethal concentration): 7.76 µM
  TGI: 3.89 µM
SNB-75
  GI50: 3.98 µM
  CC50: 60.3 µM
  TGI: 26.9 µM
BT-549
  GI50: 1.51 µM
  LC50: 5.62 µM
  TGI: 2.88 µM
UACC-62
  GI50: 6.46 µM
  LC50: 75.9 µM
  TGI: 24 µM
MCF7
  Drug uptake: 3600 pmol
K562
  GI50: 1.86 µM
  LC50: 7.76 µM
  TGI: 3.8 µM

## C[C@@H](NC(=O)CCCCCCCCCCCCCCC[n+]1ccccc1)[C@@H](O)c1ccccc1.[Br-]
KM12
  GI50: 1.74 µM
  CC50: 5.75 µM
  TGI: 3.16 µM
RPMI-8226
  GI50: 0.288 µM
  CC50: 5.13 µM
  TGI: 1.91 µM
Hs-578T
  GI50: 1.78 µM
  LC50: 9.12 µM
  TGI: 4.07 µM
UACC-257
  GI50: 1.58 µM
  TGI: 3.39 µM
T47D
  GI50: 1.55 µM
  CC50: > 100 µM
  TGI: 6.46 µM
786-0
  GI50: 2.63 µM
  CC50: 34.7 µM
  TGI: 8.51 µM
SK-MEL-28
  GI50: 1.7 µM
  LC50: 5.75 µM
  TGI: 3.16 µM
NCI-H522
  GI50: 1.48 µM
  TGI: 3.63 µM
SK-MEL-5
  GI50: 1.58 µM
  CC50: 5.5 µM
  TGI: 2.95 µM
SF-295
  GI50: 8.32 µM
  LC50: 63.1 µM
  TGI: 24 µM
HOP-92
  GI50: 0.0407 µM
  LC50: 5.75 µM
  TGI: 0.912 µM
Malme-3M
  GI50: 1.66 µM
  LC50: 5.75 µM
  TGI: 3.09 µM
CAKI-1
  GI50: 1.38 µM
  CC50: 66.1 µM
  TGI: 30.2 µM
DU-145
  GI50: 3.47 µM
  CC50: 49 µM
  TGI: 15.1 µM
NCI-H322M
  GI50: 11 µM
  CC50: 49 µM
  TGI: 22.9 µM
TK-10
  GI50: 4.9 µM
  CC50: 40.7 µM
  TGI: 15.8 µM
HT-29
  GI50: 1.58 µM
  LC50: 7.59 µM
  TGI: 3.47 µM
SK-MEL-2
  GI50: 2.19 µM
  TGI: 4.37 µM
MOLT-4
  GI50: 2.51 µM
  LC50: 100 µM
  TGI: 6.46 µM
SW-620
  GI50: 4.27 µM
  LC50 (concentration killing 50% of cells): 66.1 µM
  TGI: 17.4 µM
A498
  GI50: 12.9 µM
  CC50: 61.7 µM
  TGI: 28.2 µM
HOP-62
  GI50: 2.69 µM
  CC50: 38 µM
  TGI: 8.91 µM
[1]
  GI50: 2.57 µM
  LC50: > 100 µM
  TGI: 8.71 µM
MDA-MB-231
  GI50: 1.74 µM
  LC50 (50% lethal concentration): 7.59 µM
  TGI: 3.63 µM
SNB-75
  GI50: 2.95 µM
  CC50: 9.77 µM
  TGI: 5.37 µM
BT-549
  GI50: 0.0692 µM
  LC50: 3.39 µM
  TGI: 1.07 µM
UACC-62
  GI50: 1.48 µM
  LC50: 5.75 µM
  TGI: 2.88 µM
MCF7
  Drug uptake: 800 pmol
K562
  GI50: 0.832 µM
  LC50: > 100 µM
  TGI: 3.98 µM
